{"source": "ChEMBL document CHEMBL1122055", "about": "“DL-threo-beta-Fluoroaspartate and DL-threo-beta-fluoroasparagine: selective cytotoxic agents for mammalian cells in culture” (J Med Chem, 1982)", "key": {"[1]": {"system": "H4", "experiment": "Tested for its reversal effect on growth of H4 cells at 330 + 40 ug/mL concentrations of L-aspargine and DL-threo-beta-fluoroaspartate", "assay_type": "functional", "method_in_brief": "(§1)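 H4 hepatoma cells seeded at 8×10^3 per 35-mm dish in F 10+ medium. On day 4, the medium was renewed and treatments started, including L-aspartate or L-asparagine. Incubation 72 h, then Lowry total cell protein per dish. Results reported as % of untreated control, mean of duplicate dishes.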"}, "[2]": {"system": "H4", "experiment": "Tested for its reversal effect on growth of H4 cells at 133 + 50 ug/mL concentrations of L-aspargine and DL-threo-beta-fluoroaspartate", "assay_type": "functional", "method_in_brief": "(§2)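 Rat hepatoma H4 cells seeded at 1.4×10^4 per 35-mm dish in MEM+. On day 4, fresh MEM+ was added, with treatments including L-aspartate or L-asparagine. Exposure 66 h, then total cell protein per dish measured by Lowry. Results expressed as % of untreated control protein, mean of duplicate dishes.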"}, "[3]": {"system": "H4 (Rattus norvegicus)", "experiment": "Tested for its reversal effect on growth of H4 cells at 133 ug/mL concentrations of L-aspargine and DL-threo-beta-fluoroaspartate"}, "[4]": {"system": "H4 (Rattus norvegicus)", "experiment": "Tested for its reversal effect on growth of H4 cells at 330 ug/mL concentrations of L-aspargine and DL-threo-beta-fluoroaspartate"}, "[5]": {"system": "H4", "experiment": "Tested for its reversal effect on growth of H4 cells at 330 + 5 ug/mL concentrations of L-aspargine and DL-threo-beta-fluoroaspartate", "assay_type": "functional", "method_in_brief": "as §1"}, "[6]": {"system": "H4", "experiment": "Tested for its reversal effect on growth of H4 cells at 133 + 5 ug/mL concentrations of L-aspargine and DL-threo-beta-fluoroaspartate", "assay_type": "functional", "method_in_brief": "as §2"}, "[7]": {"system": "H4", "experiment": "Tested for its reversal effect on growth of H4 cells at 330+5 ug/mL concentrations of L-aspargine and DL-threo-beta-fluoroaspartate", "assay_type": "functional", "method_in_brief": "as §1"}, "[8]": {"system": "H4", "experiment": "Tested for its reversal effect on growth of H4 cells at 133+5 ug/mL concentrations of L-aspargine and DL-threo-beta-fluoroaspartate", "assay_type": "functional", "method_in_brief": "as §2"}}}
{"smiles": "NC(=O)C(F)[C@H](N)C(=O)O.NC(=O)C[C@H](N)C(=O)O", "note": "(mixture of isomers; form 2)", "values": [{"measurement": "Cell protein in untreated control", "setting": "[1]", "result": 80, "unit": "%"}, {"measurement": "Cell protein in untreated control", "setting": "[2]", "result": 19, "unit": "%"}]}
{"smiles": "NC(=O)C[C@H](N)C(=O)O", "note": "[ASPARAGINE]", "values": [{"measurement": "Cell protein in untreated control", "setting": "[3]", "result": 103, "unit": "%"}, {"measurement": "Cell protein in untreated control", "setting": "[4]", "result": 100, "unit": "%"}]}
{"smiles": "NC(=O)C[C@H](N)C(=O)O.NC(C(=O)O)C(F)C(=O)O", "note": "(racemic)", "values": [{"measurement": "Cell protein in untreated control", "setting": "[5]", "result": 17, "unit": "%"}, {"measurement": "Cell protein in untreated control", "setting": "[6]", "result": 0, "unit": "%"}]}
{"smiles": "NC(C(=O)O)C(F)C(=O)O.N[C@@H](CC(=O)O)C(=O)O", "note": "(mixture of isomers)", "values": [{"measurement": "Cell protein in untreated control", "setting": "[7]", "result": 78, "unit": "%"}, {"measurement": "Cell protein in untreated control", "setting": "[8]", "result": 79, "unit": "%"}]}
